Test results taken from PMC10436028 (RSC Advances, 2023).

Columns and labels:
Type in all cases: cell-based
HEK-293 cell line = experiment: MTT toxicity assay, normal cell line HEK-293; settings: Homo sapiens, HEK293, 48 h, read-out: IC50 against HEK-293
Summary of the method: (§1)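 Test compound dissolved in PBS with 0.5% DMSO and diluted in the same solvent. Cells were grown in DMEM with 10% FBS and 1% penicillin-streptomycin at 37 °C, 5% CO2. They were trypsinised, seeded and held 48 h, then given fresh medium. Exposure was 15.62–500 μM for 48 h. MTT (0.5 mg.mL−1) ran 4 h, formazan was dissolved in DMSO, and A570 read. Six vehicle wells per plate served as control. Viability was computed, in triplicate, as mean ± SD.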

MCF-7 cell line = experiment: MTT assay, breast cancer MCF-7 cell line; settings: Homo sapiens, MCF7, 48 h, read-out: IC50 against MCF-7
Summary of the method: as §1

A-375 cell line = experiment: MTT assay, melanoma A-375 cell line; settings: Homo sapiens, A-375, 48 h, read-out: IC50 against A-375
Summary of the method: as §1

Cn1c(=O)c2c(nc(N3CCN(Cc4cn(Cc5ccccc5)nn4)CC3)n2C)n(C)c1=O [Compound 12a, 8-(4-((1-Benzyl-1H-1,2,3-triazol-4-yl)methyl)piperazin-1-yl)-1,3,7-trimethyl-3,7-dihydro-1H-purine-2,6-dione]
IC50 (HEK-293 cell line): > 500 µM | IC50 (MCF-7 cell line): > 500 µM | IC50 (A-375 cell line): > 500 µM

Cn1c(=O)c2c(nc(N3CCN(Cc4cn(CC(=O)OCc5ccccc5)nn4)CC3)n2C)n(C)c1=O [Compound 12b, Benzyl 2-(4-((4-(1,3,7-trimethyl-2,6-dioxo-2,3,6,7-tetrahydro-1H-purin-8-yl)piperazin-1-yl)methyl)-1H-1,2,3-triazol-1-yl)acetate]
IC50 (HEK-293 cell line): > 500 µM | IC50 (MCF-7 cell line): > 500 µM | IC50 (A-375 cell line): > 500 µM

Cn1c(=O)c2c(nc(N3CCN(Cc4cn(C(c5ccccc5)c5ccccc5)nn4)CC3)n2C)n(C)c1=O [Compound 12c, 8-(4-((1-Benzhydryl-1H-1,2,3-triazol-4-yl)methyl)piperazin-1-yl)-1,3,7-trimethyl-3,7-dihydro-1H-purine-2,6-dione]
IC50 (HEK-293 cell line): > 500 µM | IC50 (MCF-7 cell line): > 500 µM | IC50 (A-375 cell line): > 500 µM

Cn1c(=O)c2c(nc(N3CCN(Cc4cn(CCCc5ccccc5)nn4)CC3)n2C)n(C)c1=O [Compound 12d, 1,3,7-Trimethyl-8-(4-((1-(3-phenylpropyl)-1H-1,2,3-triazol-4-yl)methyl)piperazin-1-yl)-3,7-dihydro-1H-purine-2,6-dione]
IC50 (HEK-293 cell line): > 500 µM | IC50 (MCF-7 cell line): > 500 µM | IC50 (A-375 cell line): > 500 µM

Cn1c(=O)c2c(nc(N3CCN(Cc4cn(CCc5ccccc5)nn4)CC3)n2C)n(C)c1=O [Compound 12e, 1,3,7-Trimethyl-8-(4-((1-phenethyl-1H-1,2,3-triazol-4-yl)methyl)piperazin-1-yl)-3,7-dihydro-1H-purine-2,6-dione]
IC50 (HEK-293 cell line): > 500 µM | IC50 (MCF-7 cell line): > 500 µM | IC50 (A-375 cell line): > 500 µM

Cc1ccc(Cn2cc(CN3CCN(c4nc5c(c(=O)n(C)c(=O)n5C)n4C)CC3)nn2)cc1 [Compound 12f, 1,3,7-Trimethyl-8-(4-((1-(4-methylbenzyl)-1H-1,2,3-triazol-4-yl)methyl)piperazin-1-yl)-3,7-dihydro-1H-purine-2,6-dione]
IC50 (HEK-293 cell line): > 500 µM | IC50 (MCF-7 cell line): > 500 µM | IC50 (A-375 cell line): > 500 µM

CCOC(=O)CCCn1cc(CN2CCN(c3nc4c(c(=O)n(C)c(=O)n4C)n3C)CC2)nn1 [Compound 12g, Ethyl 4-(4-((4-(1,3,7-trimethyl-2,6-dioxo-2,3,6,7-tetrahydro-1H-purin-8-yl)piperazin-1-yl)methyl)-1H-1,2,3-triazol-1-yl)butanoate]
IC50 (HEK-293 cell line): > 500 µM | IC50 (MCF-7 cell line): > 500 µM | IC50 (A-375 cell line): > 500 µM

CCCCCCCn1cc(CN2CCN(c3nc4c(c(=O)n(C)c(=O)n4C)n3C)CC2)nn1 [Compound 12h, 8-(4-((1-Heptyl-1H-1,2,3-triazol-4-yl)methyl)piperazin-1-yl)-1,3,7-trimethyl-3,7-dihydro-1H-purine-2,6-dione]
IC50 (HEK-293 cell line): > 500 µM | IC50 (MCF-7 cell line): 306 ± 1.8 µM | IC50 (A-375 cell line): 498 ± 2 µM

CCCCCCn1cc(CN2CCN(c3nc4c(c(=O)n(C)c(=O)n4C)n3C)CC2)nn1 [Compound 12i, 8-(4-((1-Hexyl-1H-1,2,3-triazol-4-yl)methyl)piperazin-1-yl)-1,3,7-trimethyl-3,7-dihydro-1H-purine-2,6-dione]
IC50 (HEK-293 cell line): 371 ± 2.3 µM | IC50 (MCF-7 cell line): 260 ± 2.2 µM | IC50 (A-375 cell line): 371 ± 2.5 µM

CCCCCCCCn1cc(CN2CCN(c3nc4c(c(=O)n(C)c(=O)n4C)n3C)CC2)nn1 [Compound 12j, 1,3,7-Trimethyl-8-(4-((1-octyl-1H-1,2,3-triazol-4-yl)methyl)piperazin-1-yl)-3,7-dihydro-1H-purine-2,6-dione]
IC50 (HEK-293 cell line): 418 ± 2.4 µM | IC50 (MCF-7 cell line): 245 ± 2.3 µM | IC50 (A-375 cell line): 323 ± 2.6 µM

CCCCCCCCCCn1cc(CN2CCN(c3nc4c(c(=O)n(C)c(=O)n4C)n3C)CC2)nn1 [Compound 12k, 8-(4-((1-Decyl-1H-1,2,3-triazol-4-yl)methyl)piperazin-1-yl)-1,3,7-trimethyl-3,7-dihydro-1H-purine-2,6-dione]
IC50 (HEK-293 cell line): > 500 µM | IC50 (MCF-7 cell line): 175 ± 3.2 µM | IC50 (A-375 cell line): 367 ± 3.4 µM

Cn1c(=O)c2c(nc(N3CCN(Cc4cn(CCCCCN5C(=O)c6ccccc6C5=O)nn4)CC3)n2C)n(C)c1=O [Compound 12l, 8-(4-((1-(5-(1,3-Dioxoisoindolin-2-yl)pentyl)-1H-1,2,3-triazol-4-yl)methyl)piperazin-1-yl)-1,3,7-trimethyl-3,7-dihydro-1H-purine-2,6-dione]
IC50 (HEK-293 cell line): > 500 µM | IC50 (MCF-7 cell line): > 500 µM | IC50 (A-375 cell line): > 500 µM

Cn1c(=O)c2c(nc(N3CCN(Cc4cn(CCCCN5C(=O)c6ccccc6S5(=O)=O)nn4)CC3)n2C)n(C)c1=O [Compound 12m, 8-(4-((1-(4-(1,1-Dioxido-3-oxobenzo[d]isothiazol-2(3H)-yl)butyl)-1H-1,2,3-triazol-4-yl)methyl)piperazin-1-yl)-1,3,7-trimethyl-3,7-dihydro-1H-purine-2,6-dione]
IC50 (HEK-293 cell line): > 500 µM | IC50 (MCF-7 cell line): > 500 µM | IC50 (A-375 cell line): > 500 µM

Cn1c(=O)c2c(nc(N3CCN(Cc4cn(CCCN5C(=O)c6ccccc6S5(=O)=O)nn4)CC3)n2C)n(C)c1=O [Compound 12n, 8-(4-((1-(3-(1,1-Dioxido-3-oxobenzo[d]isothiazol-2(3H)-yl)propyl)-1H-1,2,3-triazol-4-yl)methyl)piperazin-1-yl)-1,3,7-trimethyl-3,7-dihydro-1H-purine-2,6-dione]
IC50 (HEK-293 cell line): > 500 µM | IC50 (MCF-7 cell line): > 500 µM | IC50 (A-375 cell line): > 500 µM

Cn1c(=O)c2c(nc(N3CCN(Cc4cn(CCCCCN5C(=O)c6ccccc6S5(=O)=O)nn4)CC3)n2C)n(C)c1=O [Compound 12o, 8-(4-((1-(5-(1,1-Dioxido-3-oxobenzo[d]isothiazol-2(3H)-yl)pentyl)-1H-1,2,3-triazol-4-yl)methyl)piperazin-1-yl)-1,3,7-trimethyl-3,7-dihydro-1H-purine-2,6-dione]
IC50 (HEK-293 cell line): > 500 µM | IC50 (MCF-7 cell line): > 500 µM | IC50 (A-375 cell line): > 500 µM

CN(Cc1cnc2nc(N)nc(N)c2n1)c1ccc(C(=O)N[C@@H](CCC(=O)O)C(=O)O)cc1 [MTX, methotrexate, reference compound]
IC50 (HEK-293 cell line): 199 ± 2.4 µM | IC50 (MCF-7 cell line): 343 ± 3.6 µM | IC50 (A-375 cell line): 418 ± 2 µM
